Experimental data published in ChEMBL document CHEMBL1122596, “Synthesis and evaluation of a novel series of N,N-dimethylisotryptamines” (J Med Chem, 1984).
“And” between values parts separate entries of the source, which are not always exact repeats. Equal values may be shown once.

Experiments:
[1] = target: 5-hydroxytryptamine receptor 2B (Rattus norvegicus, UniProt P30994); assay: Displacement of [3H]5-HT binding to serotonin receptor of rat fundus membranes; details: read-out: pA2 (converted)
Chain of 5-hydroxytryptamine receptor 2B (P30994 whole entry): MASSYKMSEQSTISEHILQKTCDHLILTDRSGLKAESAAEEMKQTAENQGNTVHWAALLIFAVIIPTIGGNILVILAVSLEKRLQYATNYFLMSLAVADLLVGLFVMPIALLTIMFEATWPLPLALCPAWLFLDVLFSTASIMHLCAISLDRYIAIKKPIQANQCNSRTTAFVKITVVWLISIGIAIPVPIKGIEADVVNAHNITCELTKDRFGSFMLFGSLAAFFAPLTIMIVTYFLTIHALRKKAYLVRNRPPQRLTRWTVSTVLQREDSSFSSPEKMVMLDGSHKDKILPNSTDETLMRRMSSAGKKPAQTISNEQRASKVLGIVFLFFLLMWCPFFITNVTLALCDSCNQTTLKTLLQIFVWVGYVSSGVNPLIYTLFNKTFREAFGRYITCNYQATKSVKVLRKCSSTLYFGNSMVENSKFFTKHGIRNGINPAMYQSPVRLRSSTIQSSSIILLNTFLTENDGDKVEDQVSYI

[2] = target: Serotonin (5-HT) receptor; assay: Evaluated for inhibition of specific [3H]5-HT receptor binding in rat cortex.
Outline: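 Rat cortex (dorsal to rhinal sulcus) from male Sprague-Dawley rats (150–200 g), pooled, homogenized in 0.05 M Tris-HCl pH 7.4, washed four times by centrifugation with a 37 °C 10-min incubation between washes. [3H]-5-HT binding done with varying test compound concentrations in 50 mM Tris pH 7.4, 10 μM pargyline, 4 mM CaCl2, 7 min at 37 °C. Filtered on glass fibre. Specific binding taken as the difference with 1 μM metergoline.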

Rattus norvegicus [3] = assay: Responses made on the DOM -appropriate lever as a percent of total responses; data was collected during the 2.5 min extinction session at 12 mg/kg dose; type: functional
Outline: (§1)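 Male Sprague-Dawley rats trained to tell racemic DOM (1.0 mg/kg) from saline in a two-lever operant task (VI-15s schedule). Drug was given 15 min before a 2.5-min nonreinforced extinction session. The read-out was DOM-appropriate lever responses as % of total responses, with about 5 rats per dose. ED50 was taken from dose-response data by Finney's method.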

Rattus norvegicus [4] = assay: Responses made on the DOM -appropriate lever as a percent of total responses; data was collected during the 2.5 min extinction session at 7 mg/kg dose; type: functional; outline: as §1
Rattus norvegicus [5] = species: Rattus norvegicus; assay: Mean responses per minute during the extinction session.; type: functional
Outline: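 Male Sprague-Dawley rats trained in a two-lever operant task to discriminate racemic DOM (1.0 mg/kg) from saline, given 15 min before a VI-15s reinforcement schedule. Test compound given by injection before a 2.5-min nonreinforced extinction session. Read-outs are DOM-lever responses as percent of total responses, and responses per minute. Values are means ±SEM over the animals responding; no responding was recorded as disruption.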

Structure (SMILES) | Kb [1] [nM] | IC50 [2] [nM] | further results
NCCC1CNc2ccccc21 (centres undefined) | 2090 | – | –
COc1cccc2[nH]cc(CCN)c12 | – | 220 | –
CCN(CCN(C)C)c1ccccc1 | 537 | – | –
CN(C)CCn1cnc2ccccc21 | 138 | – | DOM (Rattus norvegicus [3]): 0%; DOM (Rattus norvegicus [4]): 0%; Response rate (Rattus norvegicus [5]): 12.6 and 15.2
COc1ccc2c(CCN)c[nH]c2c1 | – | 630 | –
CN(C)CCN1CCc2ccccc21 | 269 | – | –
